# LMPTP block – LMPTP (human) inhibition | P24666 | recombinant LMPTP-A, OMFP fluorogenic substrate, fluorescence intensity | inhibition, % at 20 µM | 0.22% of 360,000 active | AID 651560;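 active = compounds that cut the enzyme signal by at least half of the control window in the single-dose screen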;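 note: plate controls were DMSO wells with enzyme plus substrate for no effect and substrate without enzyme for full effect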
# Target sequence (P24666 whole entry, looked up): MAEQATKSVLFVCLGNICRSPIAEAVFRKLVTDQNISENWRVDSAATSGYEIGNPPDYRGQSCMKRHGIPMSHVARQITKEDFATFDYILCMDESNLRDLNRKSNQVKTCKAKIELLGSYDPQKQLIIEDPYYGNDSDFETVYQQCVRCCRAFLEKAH
#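 Test system – LMPTP-A enzyme · Amount – LMPTP-A at 0.625 nM final in the reaction · Buffer or medium – Bis-Tris pH 6.0, DTT, detergent · Reagent – OMFP 400 µM · Doses – single 20 µM dose · Schedule – reaction 50 min, room temperature, dark · Detection – fluorescence intensity of OMFP turnover product · Evaluation – percent inhibition versus substrate-only and uninhibited controls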
# Scp-1 inhibitor – inhibitors of human Scp-1 phosphatase. Q9GZU7. Recombinant Scp1, phosphopeptide, malachite green phosphate absorbance. inhibition, % at 20 µM. 0.88% of 340,000 active. AID 493091;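 active = inhibition above about 50% at 20 µM, limit read from the data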;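 note: plate controls were DMSO wells with enzyme for no effect and wells lacking enzyme for full effect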
#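 Incubation: 45 min enzyme reaction at room temperature / System: truncated SCP-1 phosphatase (76-261aa) / Reagent: Phospho 17-mer peptide substrate / Buffer or medium: Acidic Tris acetate buffer with magnesium and detergent / Signal: absorbance at 630 nm / Doses: one concentration, 20 µM, with 1.0% DMSO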
# DNMT1 inh – DNMT1 (human) enzyme inhibition; P26358; DNMT1 molecular beacon, Hinp1I cleavage, fluorescence; inhibition (reported as % activation of signal), % at 10 µM; 0.83% of 360,000 active; AID 588458; in the data active = inhibition above about 50%
# Rpn11 block – Rpn11 (human) deubiquitinase inhibition; O00487; human 26S proteasome, Ub4-pepOG fluorescence polarization; 20S core pre-blocked with epoxomicin; inhibition, % at 20 µM; 0.59% of 360,000 active; AID 588493;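 active = inhibition at 20 µM, scaled to each plate's controls, above about 33%, limit read from the data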
# Target sequence (O00487 whole entry, looked up): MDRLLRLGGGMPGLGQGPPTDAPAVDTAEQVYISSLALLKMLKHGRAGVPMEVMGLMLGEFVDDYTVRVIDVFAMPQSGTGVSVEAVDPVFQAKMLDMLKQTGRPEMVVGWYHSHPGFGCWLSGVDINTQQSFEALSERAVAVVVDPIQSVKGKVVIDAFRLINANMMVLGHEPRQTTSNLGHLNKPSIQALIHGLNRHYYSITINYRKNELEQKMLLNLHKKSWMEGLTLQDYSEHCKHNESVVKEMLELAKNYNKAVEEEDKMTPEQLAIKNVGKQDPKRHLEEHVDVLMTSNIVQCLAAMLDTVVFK
# SUMO1 PPI mod – SUMO1-SIM interaction modulation; 0.33% of 360,000 active; SUMO1 binding to a labelled peptide, TR-FRET, 1 h; inhibition, % at 20 µM; in the data active = inhibition above about 37%
# Target sequence (P63165 whole entry, looked up): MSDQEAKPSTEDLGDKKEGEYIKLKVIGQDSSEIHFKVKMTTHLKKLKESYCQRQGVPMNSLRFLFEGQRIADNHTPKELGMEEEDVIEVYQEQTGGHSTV
# STEP inh – STEP (human) phosphatase inhibition; 0.25% of 360,000 active; P54829; inhibition, % at 20 µM; recombinant STEP, OMFP fluorogenic substrate, fluorescence;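 active = inhibition at 20 µM, scaled per plate between control wells, above about 37%, limit read from the data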;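 note: 0% = DMSO with enzyme and substrate and 100% = substrate only without enzyme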
#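 System: STEP (striatal-enriched tyrosine phosphatase) enzyme, cell-free; medium: Bis-Tris pH 6.0 buffer with DTT, detergent; dosing: 20 µM, 1% DMSO; times: reaction 20 min, ambient temperature; detection: fluorescence, 480/540 nm; read-out basis: normalized % inhibition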
# Scp-1 conf – confirmation of human Scp-1 phosphatase inhibitors. shares compounds with Scp-1 inhibitor. recombinant SCP-1 catalytic domain, phosphate release, malachite green absorbance. inhibition, % at 20 µM. 61% of 2,500 active;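 note: plate controls were DMSO with enzyme for no effect and buffer wells lacking enzyme for full effect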
# MG interference – counter-screen for Scp-1 inhibitors: colorimetric interference; shares compounds with Scp-1 inhibitor; Colorimetric interference counterscreen, malachite green absorbance 630 nm; apparent inhibition (interference), % at 20 µM; 2,500 tested, under 10 active;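 note: compounds added after enzyme reaction finished so only phosphate colour detection is probed; plate controls were DMSO wells with completed Scp-1 reaction for no effect and substrate wells lacking enzyme for full effect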
# Scp-1 Tm shift – binds human Scp-1, shifting its melting temperature; thermal shift relative to vanadate control, % at 40 µM; shares compounds with Scp-1 inhibitor; 25% of 1,500 active; Recombinant SCP1, Sypro Orange thermal shift Tm;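 active = substances whose mean melting-temperature shift, as a percentage of the reference inhibitor's shift, reaches about 5.3%, limit read from the data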;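 note: 0% = Tm of DMSO wells and 100% = Tm with sodium orthovanadate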
# An asterisk follows results filed as active; / = no result shown. In the library only some 2.3% were active in any assay of this set; here they are far more common.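 Rule for the calls, unless noted: active = inhibition of at least 30% at 20 µM; inactive = the rest.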
SMILES,LMPTP block,Scp-1 inhibitor,DNMT1 inh,Rpn11 block,SUMO1 PPI mod,STEP inh,Scp-1 conf,MG interference,others
C[C@H](CO)N1C[C@H](C)[C@@H](CN(C)S(=O)(=O)c2ccccc2)Oc2ccc(NC(=O)C3CC3)cc2C1=O,-2,62*,6,-1,-4,1,0,-19,
CCc1c(Cl)nc(N)nc1Nc1ccccc1Cl,2,3,2,0,3,-2,/,/,
O=C(COC(=O)CCCC1=NS(=O)(=O)c2ccccc2N1)Nc1ccc(Br)cc1,0,51*,-1,-8,-8,-5,-21,-19,
COc1ccc(-c2nonc2NC(=O)c2ccco2)cc1OC,-1,58*,2,-6,-3,-4,-14,-16,
Cc1ccc(OCC(=O)Nc2nnc(S(=O)(=O)N3CCCCCC3)s2)cc1,-1,-3,7,-1,6,2,/,/,
NC(=O)COC(=O)c1cccc(S(=O)(=O)N2CCN(c3ccccc3)CC2)c1,-1,6,2,1,2,1,/,/,
Cc1cc(C(=O)CCC(=O)NCc2ccccc2F)c(C)s1,2,-1,5,3,2,-3,/,/,
OCc1cn(-c2ccccc2)nc1-c1ccc(-c2nn(-c3ccccc3)cc2CO)cc1,1,-10,-2,5,0,-7,/,/,
Oc1cc(CNC2CCCCC2)c(O)cc1CNC1CCCCC1,4,-5,-11,-6,-10,5,/,/,
CSCCC(NS(=O)(=O)c1ccc(Cl)cc1)C(=O)OCc1cccc(Cl)c1 (stereo unspecified),3,51*,-7,1,4,-1,-6,-8,
CCOCCCNC(=O)Cn1cc2c(n1)CCCC2,0,75*,-2,5,-3,-1,-4,-5,
COC(=O)[C@H](CCSC)NC(=O)Cn1cnc2c(NCc3ccccc3)ncnc21,-1,4,5,-8,3,1,/,/,
CCn1ncc(Br)c1C(=O)NC(C)c1ccccc1 (stereo unspecified),-1,81*,1,-2,3,-19,-1,-5,
CCOC(=O)CC1(C)OCC(C[N+]2(C)CCCCC2)O1 (stereo unspecified),-1,93*,-1,0,9,1,93*,-5,Scp-1 Tm shift=-20
COc1ccc(-c2csc(N3CCN(c4cc5c(cc4Cl)nc(-c4ccncc4)n5CCOCCO)CC3)n2)cc1,2,1,-9,11,-1,12,/,/,
Cc1noc(C)c1NC(=O)N(C)C[C@H]1Oc2c(cccc2N(C)C)C(=O)N([C@H](C)CO)C[C@@H]1C,-1,74*,4,-4,1,-4,17,2,
O=C(Nc1nccs1)c1ccc(COc2c(F)c(F)cc(F)c2F)cc1,0,-4,0,-10,2,0,/,/,
Cn1nc(-c2ccc(C(=O)Nc3ccc(F)cc3)cc2)c2ccccc2c1=O,3,60*,-1,25,4,12,42*,-16,Scp-1 Tm shift=-11
O=C(NCC(=O)N(Cc1cccs1)C(C(=O)NC1CCCCC1)c1ccncc1)c1ccco1 (stereo unspecified),0,52*,-9,-3,-2,0,-15,-19,
COc1ccccc1NC(=O)NCCN1CCNC1=O,0,-10,-1,7,0,1,-10,-14,
C#Cc1ccc([C@@H]2C=C(C(=O)NCc3ccccc3)O[C@H](OCC)[C@H]2CCCO)cc1,0,-5,-12,7,7,-5,/,/,
COc1ccc(-n2nnnc2SCC(=O)NNC(=O)c2ccc([N+](=O)[O-])cc2)cc1,1,5,3,-4,19,-2,/,/,
CCCn1c(CN2CCN(C(=O)c3ccco3)CC2)nc2cc(S(=O)(=O)N(C)C)ccc21,0,51*,-4,4,-3,1,-8,-13,
O=C(O)c1ccc(COc2ccccc2/C=C2\NC(=O)N(Cc3ccc(F)cc3)C2=O)cc1,1,63*,3,-3,-10,2,66*,-10,Scp-1 Tm shift=3
COc1ccccc1-c1nnc2sc(-c3cnccn3)nn12,3,70*,13,-6,-7,2,56*,-11,Scp-1 Tm shift=5.8*
SMILES,LMPTP block,Scp-1 inhibitor,DNMT1 inh,Rpn11 block,SUMO1 PPI mod,STEP inh,Scp-1 conf,MG interference,others
COc1cc2ccccc2cc1C(=O)NC(=S)Nc1ccc(C(=O)O)cc1,39,61*,3,-3,7,10,52*,-14,Scp-1 Tm shift=-14
COc1ccc(/C=N/NC(=O)c2cccc([N+](=O)[O-])c2)cc1O,0,-3,7,1,-20,1,/,/,
CC(C)CCNC(=O)CN(CC1CCCO1)C(=O)CCC(=O)Nc1nccs1 (stereo unspecified),0,5,4,-3,-3,-7,/,/,
N#CC1=C(c2ccccc2)/C(=C/c2ccccc2)OC1=O,0,-7,19,4,6,4,/,/,
COc1ccccc1CNC(=O)c1c(N)n(CCCN2CCOCC2)c2nc3ccccc3nc12,-2,-6,-34,8,5,5,/,/,
CN(C)CCNc1ccc(-c2nn(C)c(=O)c3ccccc23)cc1[N+](=O)[O-],2,2,7,1,-29,1,/,/,
CC(C)OCCCN(C)C1CCN(S(=O)(=O)c2ccc(-c3ccc(=O)[nH]n3)s2)CC1,2,51*,-1,4,-19,-4,-25,-20,
CN(CCCS(=O)(=O)[O-])c1ccc(/C=C/c2ccc3ccccc3[n+]2C)cc1,1,36,6,-1,-39,1,/,/,
COc1ccc(/C=C/C(=O)N(Cc2ccccc2)c2ccccn2)cc1OC,-2,-5,3,2,2,0,/,/,
Cc1ccc(C)c(OCCn2nnc3ccccc32)c1,0,-4,8,2,7,-1,/,/,
COc1ccc([C@@H]2CC(=O)c3c(O)cc(O[C@@H]4O[C@H](CO[C@@H]5O[C@@H](C)[C@H](O)[C@@H](O)[C@H]5O)[C@@H](O)[C@H](O)[C@H]4O)cc3O2)cc1O,-1,62*,25,-5,12,3,39*,-13,Scp-1 Tm shift=-7
N#C/C(=C\c1ccc[nH]1)C(=O)Nc1ccccc1[N+](=O)[O-],32,55*,21,-24,25,-1,64*,-7,Scp-1 Tm shift=5.3*
